These results are taken from article PMC10189352 (Molecular Therapy. Nucleic Acids, 2023).

For one experiment, the system named is MYC. The experiment in a line: Western blot of MYC protein in murine AML cells. The class given is cell-based. The conditions noted are these: murine MLL-AF9, Nras^G12D AML cells, 6 h, RVX-208 1 μM, OTX-015 1 μM, candidates 10 μM. In outline: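 Whole-cell lysates were prepared after the 6 h treatment and probed for MYC by western blot. DMSO-treated cells were the vehicle control.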
A general note: A western blot detects proteins with antibodies after separation by electrophoresis.

Experiment [1] has as its system BRD4 occupancy at e1-e5 Myc enhancers. The experiment in a line: BRD4 ChIP-qPCR at Myc enhancers in murine AML cells. The class given is cell-based. On the technique in general: In qPCR the cycle at which signal appears reflects the starting amount.
Another experiment relates to BRD4 chromatin occupancy. The experiment in a line: BRD4 ChIP-seq in murine AML cells. The class given is cell-based. The conditions noted are these: regions enriched with H3K27ac.
Experiment [2] deals with RNA polymerase II chromatin occupancy. The experiment in a line: RNA Pol II ChIP-seq in murine AML cells. The class given is cell-based. To be noted: BRD4-occupied sites.
Experiment [3] deals with murine AML cells (MLL-AF9; Nras^G12D). The experiment in a line: RNA-seq and GSEA in murine AML cells. The class given is cell-based. The conditions noted are these: RNA-seq; for mRNA levels of JQ1-rapid target genes (n = 50): relative to DMSO.
A further experiment deals with PDA organoids. The experiment in a line: PDA organoid growth. The class given is cell-based, mouse. To be noted: 24, 48, and 72 h, light microscopy; CellTiter Glo-3D. The essentials:
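PDA organoids were treated with test compound or DMSO and imaged by light microscopy at 24, 48 and 72 h. Growth was quantified with CellTiter-Glo 3D. Data are shown as mean ± SEM, and p-values came from Student's t test.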
(In ATP-based viability assays light output follows the ATP content of the culture.)

In experiment [4] the test system is BD2 vs BD1 of BET proteins. To be noted: approximately; cited from earlier work.
A further experiment has as its system Hexim1 mRNA. In words: RT-qPCR of Hexim1 in murine AML cells. The class given is cell-based. To be noted: 6 h treatment.
A further experiment concerns c-Kit surface expression. In words: Flow cytometric analysis of c-Kit in murine AML cells. The class given is cell-based. The conditions noted are these: 48 h, flow cytometry.
Experiment [5] concerns MLL-AF9;Nras^G12D AML cells. The experiment in a line: Propidium iodide staining of murine AML cells. The class given is cell-based. The conditions noted are these: 48 h (Figure 3D).
Another experiment has as its system human AML cells. In words: Methylcellulose-based colony formation of human AML cells. The conditions noted are these: semi-solid methylcellulose (Figure 3E). The class given is cell-based.
Experiment [6] deals with human leukemia cell lines. In words: Proliferation assay of human leukemia cell lines. The class given is cell-based. The conditions noted are these: 48 h, normalized to DMSO-treated cells. In outline:
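Human leukemia cell lines were grown with test compound. Proliferation rate was normalised to DMSO-treated cells; n = 3, mean ± SEM.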

In experiment [7] the test system is murine AML cells expressing Myc cDNA. The experiment in a line: Ectopic Myc cDNA expression rescue in murine AML cells. To be noted: murine AML cells transduced with Myc cDNA MSCV retrovirus. The class given is cell-based.
Another experiment has as its system AsPC-1 cells. The experiment in a line: Colony formation of adherent cancer cells. The class given is cell-based, human. To be noted: dose-dependent; after 5 days of treatment.
A further experiment has as its system SW-480 cells. In words: Colony formation of adherent cancer cells. The class given is cell-based, human. The conditions noted are these: dose-dependent; after 5 days of treatment.

The structures appear in SMILES notation. Where only a bound is given, the exact number is not on record here.

Consider `COc1cc(OC)c2c(=O)[nH]c(-c3cc(C)c(OCCO)c(C)c3)nc2c1` [RVX-208, apabetalone], for which the MYC protein expression entry in the experiment with MYC is recorded as “only modestly affected MYC protein expression”. The “BRD4 occupancy at e1-e5 Myc enhancers” value in experiment [1] is given as “negligible effect on the BRD4 occupancy at e1-e5”. For the same compound, the “BRD4 chromatin occupancy (ChIP-seq)” value in the experiment with BRD4 chromatin occupancy is “negligible”. Besides, the “RNA Pol II chromatin binding (ChIP-seq)” value in experiment [2] is given as “negligible”. Also, in experiment [3], the “LSC signature genes (GSEA)” value was “insignificant” and the “mRNA levels of JQ1-rapid target genes (n = 50)” value was “downregulated some but not all JQ1-rapid targets”. Moreover, in the experiment with PDA organoids, the PDA organoid growth entry is listed as “but not RVX-208, attenuated PDA organoid growth”. In experiment [4], the “stronger binding affinity toward BD2 than BD1” value is 10- to 100 fold.
In the case of `Cc1sc2c(c1C)C(c1ccc(Cl)cc1)=N[C@@H](CC(=O)Nc1ccc(O)cc1)c1nnc(C)n1-2` [OTX-015, birabresib], the MYC protein expression entry in the experiment on MYC is “downregulated MYC protein levels”. For the same compound, in the experiment on Hexim1 mRNA, the “increase of Hexim1 mRNA expression” value is over 20 fold. For the same compound, the “BRD4 occupancy at e1-e5 Myc enhancers” value in [1] was “impaired the occupancy of BRD4 at the e1-e5 Myc enhancers”. Moreover, in [3], the “LSC signature genes (GSEA)” value is listed as “significantly suppressed the LSC signature genes” and the “mRNA levels of JQ1-rapid target genes (n = 50)” value is on record as “strongly downregulated all JQ1-rapid targets”. Also, in experiment [3] (vs DMSO), the “expression of genes close to the BBC1115-sensitive 330 regions (GSEA)” value is listed as “significantly downregulated”. The c-Kit surface expression entry in the experiment with c-Kit surface expression is on record as “downregulated c-Kit”. The “proliferation of leukemia cells” value in experiment [5] is “inhibited the proliferation of leukemia cells”. Further, in the experiment with human AML cells, the “ability to form colonies on methylcellulose” value was “substantially suppressed”. In addition, in experiment [6], the “anti-proliferative activity in K562, NOMO-1, JURKAT, and HL-60” value was “minimal sensitivity”; the “anti-proliferative activity in MV4-11, KASUMI-1, MOLM-13, and THP-1” value is reported as “broad growth-suppressive effect”. Besides, in [7], the “effect of ectopic Myc expression on drug sensitivity” value is listed as “ectopic Myc expression conferred resistance”. Besides, the “clonogenic growth of AsPC-1 cells” value with AsPC-1 cells is “markedly inhibit clonogenic growth”. The “clonogenic growth of SW-480 cells” value in the experiment with SW-480 cells is “markedly inhibit clonogenic growth”. The PDA organoid growth entry with PDA organoids is “attenuated PDA organoid growth”.
